Assay results: ChEMBL document CHEMBL4033785, “Increased Potency and Selectivity for Group III Metabotropic Glutamate Receptor Agonists Binding at Dual sites” (J Med Chem, 2018)
Active and inactive are the calls of the source. The rule behind the calls is not given here.

Experiments:
Homo sapiens [1] = species on record: Homo sapiens; assay: (§1) Selectivity ratio of EC50 for mGlu8 (unknown origin) expressed in HEK293 cells coexpressing chimeric Gq/i protein assessed as [3H]inositol phosphate accumulation to EC50 for mGlu4 (unknown origin) expressed in HEK293 cells coexpressing chimeric Gq/i protein assessed as [3H]inositol phosphate accumulation; format: cell-based
Summary of the method: (§2)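 Ratio of mGlu8 EC50 to mGlu4 EC50, both from the same functional assay. Both receptors were co-expressed in HEK293 cells with chimeric G-protein and EAAT3 and read by 3H-IP accumulation or by Fluo-4 Ca2+ release.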

[2] = target: T1, Metabotropic glutamate receptor 6 (Homo sapiens, UniProt O15303); assay: Agonist activity at mGlu6 (unknown origin) expressed in HEK293 cells coexpressing chimeric Gq/i protein assessed as [3H]inositol phosphate accumulation after 30 mins by scintillation and luminescence counting method; format: functional, cell-based
T1 sequence (O15303 whole entry): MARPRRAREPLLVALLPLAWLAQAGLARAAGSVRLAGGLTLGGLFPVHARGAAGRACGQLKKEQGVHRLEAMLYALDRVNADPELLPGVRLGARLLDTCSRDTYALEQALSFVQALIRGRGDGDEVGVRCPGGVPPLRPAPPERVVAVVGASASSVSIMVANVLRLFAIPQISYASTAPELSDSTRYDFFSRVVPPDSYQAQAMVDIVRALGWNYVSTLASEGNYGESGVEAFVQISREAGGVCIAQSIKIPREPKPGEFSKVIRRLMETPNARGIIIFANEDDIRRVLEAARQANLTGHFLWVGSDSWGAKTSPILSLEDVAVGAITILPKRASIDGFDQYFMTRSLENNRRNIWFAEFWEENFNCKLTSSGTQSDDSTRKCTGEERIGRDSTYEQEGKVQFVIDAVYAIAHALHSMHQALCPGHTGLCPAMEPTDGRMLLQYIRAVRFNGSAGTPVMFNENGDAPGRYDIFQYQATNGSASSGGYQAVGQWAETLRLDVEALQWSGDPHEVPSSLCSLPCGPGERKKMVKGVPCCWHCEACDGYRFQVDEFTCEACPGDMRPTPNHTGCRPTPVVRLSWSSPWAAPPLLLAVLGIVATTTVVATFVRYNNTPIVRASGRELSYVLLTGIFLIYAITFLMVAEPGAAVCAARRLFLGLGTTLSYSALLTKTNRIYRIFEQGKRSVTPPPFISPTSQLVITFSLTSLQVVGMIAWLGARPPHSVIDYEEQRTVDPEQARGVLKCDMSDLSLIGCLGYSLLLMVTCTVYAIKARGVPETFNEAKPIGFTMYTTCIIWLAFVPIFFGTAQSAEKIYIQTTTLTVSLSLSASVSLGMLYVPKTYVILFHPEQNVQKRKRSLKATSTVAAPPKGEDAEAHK
Summary of the method: (§3)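 Receptor transiently co-expressed in HEK293 cells (electroporation) with chimeric G-protein and glutamate transporter EAAT3. Cells labelled overnight with 3H-myoinositol, stimulated with agonist 30 min, lysed 1 h in cold 0.1 M formic acid. 3H-IP isolated on Dowex ion exchange and counted. IP expressed relative to IP plus membrane radioactivity. Points in triplicate; EC50 from Hill-equation fit.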

[3] = target: T2, Metabotropic glutamate receptor 8 (Homo sapiens, UniProt O00222); assay: Agonist activity at mGlu8 (unknown origin) expressed in HEK293 cells coexpressing chimeric Gq/i protein assessed as [3H]inositol phosphate accumulation after 30 mins by scintillation and luminescence counting method; format: functional, cell-based; summary of the method: as §3
T2 sequence (O00222 whole entry): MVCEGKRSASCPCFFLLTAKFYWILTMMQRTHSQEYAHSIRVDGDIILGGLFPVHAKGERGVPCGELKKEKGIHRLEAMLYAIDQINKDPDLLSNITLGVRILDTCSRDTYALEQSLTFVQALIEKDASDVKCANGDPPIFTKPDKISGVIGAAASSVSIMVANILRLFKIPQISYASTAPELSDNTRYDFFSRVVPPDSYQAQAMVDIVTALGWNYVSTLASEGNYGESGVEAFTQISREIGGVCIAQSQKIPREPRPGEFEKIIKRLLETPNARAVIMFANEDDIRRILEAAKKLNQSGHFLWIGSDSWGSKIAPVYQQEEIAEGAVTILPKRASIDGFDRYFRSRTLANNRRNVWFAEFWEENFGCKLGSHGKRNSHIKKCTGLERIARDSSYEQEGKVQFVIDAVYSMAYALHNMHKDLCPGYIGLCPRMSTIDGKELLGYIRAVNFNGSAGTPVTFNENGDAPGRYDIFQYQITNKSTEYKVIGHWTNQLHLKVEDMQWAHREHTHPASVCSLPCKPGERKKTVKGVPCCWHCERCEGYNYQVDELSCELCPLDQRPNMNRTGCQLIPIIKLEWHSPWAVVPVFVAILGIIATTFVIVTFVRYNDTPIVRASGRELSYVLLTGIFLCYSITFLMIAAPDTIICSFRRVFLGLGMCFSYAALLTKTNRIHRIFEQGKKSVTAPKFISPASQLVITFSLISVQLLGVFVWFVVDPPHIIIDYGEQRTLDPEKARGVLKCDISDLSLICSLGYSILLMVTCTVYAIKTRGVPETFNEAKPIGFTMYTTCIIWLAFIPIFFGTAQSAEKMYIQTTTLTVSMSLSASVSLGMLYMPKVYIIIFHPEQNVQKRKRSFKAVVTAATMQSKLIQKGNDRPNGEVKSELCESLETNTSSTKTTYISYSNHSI

[4] = target: T3, Metabotropic glutamate receptor 7 (Homo sapiens, UniProt Q14831); assay: Agonist activity at mGlu7 (unknown origin) expressed in HEK293 cells coexpressing chimeric Gq/i protein assessed as [3H]inositol phosphate accumulation after 30 mins by scintillation and luminescence counting method; format: functional, cell-based; summary of the method: as §3
T3 sequence (Q14831 whole entry): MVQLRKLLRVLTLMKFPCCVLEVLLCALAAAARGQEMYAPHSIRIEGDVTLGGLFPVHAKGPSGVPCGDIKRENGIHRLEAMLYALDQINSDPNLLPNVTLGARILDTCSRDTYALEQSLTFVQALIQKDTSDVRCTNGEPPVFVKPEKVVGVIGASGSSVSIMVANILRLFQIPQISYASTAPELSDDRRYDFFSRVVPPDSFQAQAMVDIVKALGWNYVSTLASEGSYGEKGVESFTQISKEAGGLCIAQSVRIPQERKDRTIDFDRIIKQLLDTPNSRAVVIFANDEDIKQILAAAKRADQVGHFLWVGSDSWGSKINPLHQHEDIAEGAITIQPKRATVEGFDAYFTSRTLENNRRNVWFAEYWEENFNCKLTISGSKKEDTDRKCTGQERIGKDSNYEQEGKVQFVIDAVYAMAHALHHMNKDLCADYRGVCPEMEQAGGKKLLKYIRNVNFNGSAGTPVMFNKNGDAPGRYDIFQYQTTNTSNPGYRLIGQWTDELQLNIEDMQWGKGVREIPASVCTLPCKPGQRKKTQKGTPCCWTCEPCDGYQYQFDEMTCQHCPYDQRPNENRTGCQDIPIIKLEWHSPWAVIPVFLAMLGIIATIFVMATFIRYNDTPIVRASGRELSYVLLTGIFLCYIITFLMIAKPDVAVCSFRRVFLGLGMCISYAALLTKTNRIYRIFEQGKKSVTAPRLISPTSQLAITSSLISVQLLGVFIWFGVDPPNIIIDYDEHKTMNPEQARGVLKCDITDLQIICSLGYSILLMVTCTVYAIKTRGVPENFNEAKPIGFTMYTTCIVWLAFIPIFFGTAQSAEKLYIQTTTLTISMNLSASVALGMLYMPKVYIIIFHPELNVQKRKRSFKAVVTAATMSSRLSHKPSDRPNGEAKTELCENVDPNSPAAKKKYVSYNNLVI

[5] = target: T1, Metabotropic glutamate receptor 6; assay: Agonist activity at mGlu6 (unknown origin) expressed in HEK293 cells coexpressing chimeric Gq/i protein assessed as increase in intracellular calcium accumulation by Fluo-4 AM dye based fluorescence assay; format: functional, cell-based
[6] = target: Metabotropic glutamate receptor 4 (Homo sapiens, UniProt Q14833); assay: Agonist activity at mGlu4 (unknown origin) expressed in HEK293 cells coexpressing chimeric Gq/i protein assessed as increase in intracellular calcium accumulation by Fluo-4 AM dye based fluorescence assay; format: functional, cell-based
Metabotropic glutamate receptor 4 (Homo sapiens, UniProt Q14833), sequence (Q14833 whole entry): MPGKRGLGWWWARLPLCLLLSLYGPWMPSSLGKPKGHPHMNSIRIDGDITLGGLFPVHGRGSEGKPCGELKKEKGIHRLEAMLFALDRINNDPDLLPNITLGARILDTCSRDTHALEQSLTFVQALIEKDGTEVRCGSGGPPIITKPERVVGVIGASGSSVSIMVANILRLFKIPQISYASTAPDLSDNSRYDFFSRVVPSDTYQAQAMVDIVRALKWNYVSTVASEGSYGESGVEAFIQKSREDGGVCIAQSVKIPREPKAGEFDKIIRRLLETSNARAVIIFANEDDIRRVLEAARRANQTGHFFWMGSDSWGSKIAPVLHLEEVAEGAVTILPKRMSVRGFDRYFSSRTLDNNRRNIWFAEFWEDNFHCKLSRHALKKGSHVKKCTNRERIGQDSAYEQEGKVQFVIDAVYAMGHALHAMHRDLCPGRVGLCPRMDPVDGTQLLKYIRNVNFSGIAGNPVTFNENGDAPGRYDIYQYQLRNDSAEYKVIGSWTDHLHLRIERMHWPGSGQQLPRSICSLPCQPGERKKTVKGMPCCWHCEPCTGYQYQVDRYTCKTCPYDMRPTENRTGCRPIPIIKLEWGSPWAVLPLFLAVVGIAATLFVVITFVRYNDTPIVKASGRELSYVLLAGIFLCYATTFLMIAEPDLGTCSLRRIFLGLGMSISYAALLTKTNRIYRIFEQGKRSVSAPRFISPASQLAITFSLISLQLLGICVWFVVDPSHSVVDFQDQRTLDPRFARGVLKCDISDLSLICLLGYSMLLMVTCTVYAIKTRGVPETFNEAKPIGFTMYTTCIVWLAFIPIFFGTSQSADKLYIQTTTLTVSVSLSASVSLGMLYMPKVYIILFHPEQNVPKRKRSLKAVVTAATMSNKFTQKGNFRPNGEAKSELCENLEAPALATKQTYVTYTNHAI

Homo sapiens [7] = species on record: Homo sapiens; assay: as §1, with “increase in intracellular calcium” for “[3H]inositol phosphate”; format: cell-based; summary of the method: as §2
[8] = target: T3, Metabotropic glutamate receptor 7; assay: Agonist activity at mGlu7 (unknown origin) expressed in HEK293 cells coexpressing chimeric Gq/i protein assessed as increase in intracellular calcium accumulation by Fluo-4 AM dye based fluorescence assay; format: functional, cell-based
[9] = target: T2, Metabotropic glutamate receptor 8; assay: Agonist activity at mGlu8 (unknown origin) expressed in HEK293 cells coexpressing chimeric Gq/i protein assessed as increase in intracellular calcium accumulation by Fluo-4 AM dye based fluorescence assay; format: functional, cell-based
[10] = target: T3, Metabotropic glutamate receptor 7; assay: Agonist activity at mGlu7 (unknown origin) expressed in HEK293 cells coexpressing chimeric Gq/i protein assessed as increase in intracellular calcium accumulation at 300 uM by Fluo-4 AM dye based fluorescence assay; format: functional, cell-based
[11] = target: T4, Metabotropic glutamate receptor 4 (Rattus norvegicus, UniProt P31423); assay: Agonist activity at mGlu4 in Wistar rat striatum assessed as decrease in corticostriatal glutamatergic excitatory post-synaptic potential by whole cell patch clamp assay
T4 sequence (P31423 whole entry): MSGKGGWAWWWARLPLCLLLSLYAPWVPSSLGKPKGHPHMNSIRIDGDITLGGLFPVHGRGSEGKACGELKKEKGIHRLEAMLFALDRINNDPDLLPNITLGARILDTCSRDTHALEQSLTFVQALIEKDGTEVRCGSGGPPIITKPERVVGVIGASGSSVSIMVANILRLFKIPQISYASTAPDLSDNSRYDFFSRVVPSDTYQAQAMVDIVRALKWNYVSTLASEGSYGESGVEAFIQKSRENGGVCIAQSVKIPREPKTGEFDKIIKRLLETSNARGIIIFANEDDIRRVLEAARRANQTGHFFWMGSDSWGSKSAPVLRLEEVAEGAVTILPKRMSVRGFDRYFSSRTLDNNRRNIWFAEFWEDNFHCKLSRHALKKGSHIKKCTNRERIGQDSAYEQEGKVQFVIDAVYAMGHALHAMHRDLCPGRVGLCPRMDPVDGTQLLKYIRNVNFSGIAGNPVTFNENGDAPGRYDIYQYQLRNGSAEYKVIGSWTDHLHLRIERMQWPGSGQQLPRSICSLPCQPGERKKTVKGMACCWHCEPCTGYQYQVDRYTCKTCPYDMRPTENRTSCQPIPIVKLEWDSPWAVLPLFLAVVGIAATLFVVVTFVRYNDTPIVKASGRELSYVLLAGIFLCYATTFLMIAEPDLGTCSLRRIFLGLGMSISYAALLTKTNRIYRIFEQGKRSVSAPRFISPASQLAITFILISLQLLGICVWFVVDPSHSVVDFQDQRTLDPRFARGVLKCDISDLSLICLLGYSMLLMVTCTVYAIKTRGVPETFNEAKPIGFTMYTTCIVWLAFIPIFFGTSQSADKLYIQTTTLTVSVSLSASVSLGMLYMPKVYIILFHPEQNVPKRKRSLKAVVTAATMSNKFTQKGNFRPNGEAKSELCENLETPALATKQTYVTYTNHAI

[12] = target: T4, Metabotropic glutamate receptor 4; assay: Agonist activity at mGlu4 in Wistar rat striatum assessed as decrease in striatal GABAergic inhibitory post-synaptic potential by whole cell patch clamp assay
Homo sapiens [13] = species on record: Homo sapiens; assay: Selectivity ratio of EC50 for mGlu8 (unknown origin) expressed in HEK293 cells coexpressing chimeric Gq/i protein assessed as [3H]inositol phosphate accumulation to EC50 for mGlu4 (unknown origin) expressed in HEK293 cells coexpressing chimeric Gq/i protein assessed as increase in intracellular calcium accumulation; format: cell-based

Row | Compound | Ratio EC50 (Homo sapiens [1]) | EC50 [2] [µM] | EC50 [3] [µM] | EC50 [4] [µM] | EC50 [5] [µM] | EC50 [6] [µM] | Ratio EC50 (Homo sapiens [7]) | EC50 [8] [µM] | EC50 [9] [µM] | Activity [10] | EC50 [11] [µM] | EC50 [12] [µM] | Ratio EC50 (Homo sapiens [13])
1 | N[C@@H](CCP(=O)(O)C(O)c1ccc([N+](=O)[O-])o1)C(=O)O (some centres not stated) | 2.2 | 6.1 | 0.3 | 1970 |  |  |  |  |  |  |  |  | 
2 | N[C@@H](CCP(=O)(O)CCC(=O)O)C(=O)O | 1.2 | 31 | 7.8 |  | 6.7 | 5.94 | 1.1 | 89 | 6.5 |  |  |  | 
3 | Nc1ncc(C(O)P(=O)(O)CC[C@H](N)C(=O)O)s1 (some centres not stated) |  |  |  |  | > 100 | 15 | 1.9 |  | 28 | inactive |  |  | 
4 | N[C@@H](CCP(=O)(O)C(O)c1csc([N+](=O)[O-])c1)C(=O)O (some centres not stated) | 3.2 | 3.6 | 0.51 | 418 |  | 0.19 | 2 |  | 0.38 |  | 9.32 | 0.32 | 
5 | N[C@@H](CCP(=O)(O)C(O)c1ccc(C(F)(F)F)c([N+](=O)[O-])c1)C(=O)O (some centres not stated) |  | 5.7 |  |  | 11.9 | 0.44 | 3.5 | > 100 | 1.54 |  |  |  | 
6 | N[C@@H](CCP(=O)(O)C(O)c1ccc(F)c([N+](=O)[O-])c1)C(=O)O (some centres not stated) | 2.1 | 25 | 1.3 |  | 4 | 0.44 | 1.5 | > 100 | 0.66 |  |  |  | 
7 | N[C@@H](CCP(=O)(O)C(O)c1ccc(C(=O)O)cc1)C(=O)O (some centres not stated) | 18 | 31 | 141 | 169 |  |  |  |  |  |  |  |  | 
8 | N[C@@H](CCP(=O)(O)O)C(=O)O | 2.5 | 2.4 |  | 337 | 1 |  | 2.2 | 249 |  |  |  |  | 
9 | N[C@@H](CCP(=O)(O)C(O)c1cccnc1)C(=O)O (some centres not stated) |  |  | 36 |  |  | 30 |  |  |  |  |  |  | 1.2
10 | N[C@@]1(C(=O)O)C[C@H](C(=O)O)[C@H](C(=O)O)C1 | 3 | 11 | 5.1 | 280 |  |  |  |  |  |  |  |  | 
